The chains are these.
B1: tRNA (parent)
chain: GUUCCGUUGGCGUAAUGGUAACGCGUCUCCCUCCUAAGGAGAAGACUGCGGGUUCGAGUCCCGUACGGAACG

This sample holds only a part of the variants without activity.

The data set covers variants of B1. As to the kind of experiment: yeast fitness relative to wild type (ratio to wild type); higher = fitter; tRNA-Arg(CCU), competitive growth, 37 C, YPD. The method, boiled down:
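A pool of Saccharomyces cerevisiae strains, each with a tRNA-Arg(CCU) gene variant at the native genomic locus, was competed in YPD at 37°C for 24 hours across six parallel replicates. The variants had been chemically synthesised at a 3% per-site mutation rate over 69 sites, and gene amplicons before and after competition were read by 100-nucleotide paired-end sequencing. Darwinian fitness relative to wild type rested on changes in genotype frequencies. Genotypes required ≥ 100 starting reads, and estimates < 0.5 were set to 0.5.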
In the case of C4G U13C C60G A65U, the yeast fitness was no more than 0.5.
Consider C4G U13A A21C U35A A65C, for which the yeast fitness was no more than 0.5.
For C4G G10C C46G, the yeast fitness was found to be 0.632.
To C4G G23C C29U belongs 0.501.
In the case of C4G U8C U16A A21C C24G A37U C49U C55U, the yeast fitness is no more than 0.5.
Regarding C4G U32A C34G G41C C49G, the yeast fitness is no more than 0.5.
C4G U8G A21C: the yeast fitness is no more than 0.5.
For C4G G12A G68U, the yeast fitness was no more than 0.5.
Regarding C4G G17A G52A, the yeast fitness was no more than 0.5.
As for C4G U19A C29G G41A C46U U54C C60A, the yeast fitness worked out at 0.737.
For the variant C4G U26A A43U C46G, the yeast fitness came out at 0.593.
For C4G G23C G67C, the yeast fitness was no more than 0.5.
Turning to C4G C55G G63A, the yeast fitness was 0.558.
Under C4G U16C C27G A40G G48A A57C stands 0.572; under C4G G10C G12C A21C G48C, no more than 0.5; under C4G U8A G12A C22U G48A A69C, 0.522.
Take C4G U19A C27A G58C C61A A69U: the yeast fitness was no more than 0.5.
On to C4G G9A A21C C22A, for which the yeast fitness was no more than 0.5.
For C4G U28G C30A A43C C61G A65G, the yeast fitness was no more than 0.5.
As for C4G C33U A45U C60G, the yeast fitness was no more than 0.5.
Consider C4G G41C, for which the yeast fitness turned out to be 0.834.
As for C4G G9A A21C C22A C66U, the yeast fitness came to 0.559.
On to C4G G6C A21C C31U U35A U47G, for which the yeast fitness is 0.569.
For the variant C4G U13C G23U G48C G50A, the yeast fitness was no more than 0.5.
On to C4G U28G C30A A43C C61G, for which the yeast fitness worked out at 0.571.
For the variant C4G U28A C31G, the yeast fitness was no more than 0.5.
As to C4G U8A G12A U35G, the yeast fitness is no more than 0.5.
Under C4G U8A G18C U32A U47C stands 0.574; under C4G C61U, 0.935; under C4G C61G, 0.659.
Take C4G G17A A20C C61U: the yeast fitness was no more than 0.5.
With C4G U26A C30U, the yeast fitness is no more than 0.5.
Turning to C4G U7C C11U C22U U35G C61A, the yeast fitness was no more than 0.5.
To C4G U8G C60A U64A C66U belongs 0.711; to C4G G67A A70G, 0.665; to C4G G6C, 0.657.
With C4G G58A, the yeast fitness was found to be 1.05.
Under C4G G58C stands 1.1.
In the case of C4G G12A A43U A45C G67C, the yeast fitness is no more than 0.5.
Under C4G U19A A37U A42G A65C G67A stands no more than 0.5; under C4G U16C C31U G51A, 0.533.
Under C4G U8C A15G G23A C34G G67A stands no more than 0.5; under C4G G9A G10C C29A A37G G50U U59G, no more than 0.5.
Turning to C4G G12C A40G, the yeast fitness was no more than 0.5.
As to C4G G44A, the yeast fitness was determined as 0.726.
On to C4G G44C, for which the yeast fitness worked out at 0.826.
On to C4G U26A C27U A42C G51A A65U, for which the yeast fitness is no more than 0.5.
For the variant C4G C60G G68C, the yeast fitness worked out at 0.622.
Turning to C4G C46G, the yeast fitness came to 0.854.
C4G G10A A42C U54G: the yeast fitness is no more than 0.5.
On to C4G G9A G18C C31U C55A A65C, for which the yeast fitness is no more than 0.5.
For the variant C4G U7G G12C, the yeast fitness was no more than 0.5.
In the case of C4G C55A C60A, the yeast fitness was no more than 0.5.
As for C4G G18C C33G G41A, the yeast fitness was no more than 0.5.
Turning to C4G U8A C11G A42U U64C G68C, the yeast fitness is no more than 0.5.
Regarding C4G G17A A43G, the yeast fitness is no more than 0.5.
As to C4G U28A G39A, the yeast fitness was no more than 0.5.
As for C4G G50C C55G C62G, the yeast fitness was no more than 0.5.
For the variant C4G C55U G68C, the yeast fitness came to 0.56.
As for C4G G18C A65U, the yeast fitness is no more than 0.5.
Under C4G U7G C60A C62U G68C stands no more than 0.5; under C4G U8A G12A A14G G48A A69C, no more than 0.5.
For the variant C4G G9A G18C C31U U47G, the yeast fitness is no more than 0.5.
To C4G G9C C22A A69U belongs 0.525; to C4G U7G C31U A65U, no more than 0.5.
Turning to C4G U28G C30A A42G A43C C61G, the yeast fitness was no more than 0.5.
Turning to C4G U32A G38C, the yeast fitness was no more than 0.5.
With C4G C49U G52A, the yeast fitness was determined as 0.55.
Take C4G G38C G63A G68C A69G: the yeast fitness was no more than 0.5.
Under C4G U8C G25A A42U A70U stands no more than 0.5.
For C4G U8G G18C C49U G58A G67A, the yeast fitness was no more than 0.5.
Regarding C4G G10U A14U C24U C33U G52A C66U, the yeast fitness is no more than 0.5.
Consider C4G U8C A15C C31A A36U A37C C60A A65G A69G, for which the yeast fitness is no more than 0.5.
On to C4G G10C G12C A21C G48C A57G, for which the yeast fitness is 0.527.
As for C4G U26C G50A, the yeast fitness was no more than 0.5.
C4G U7G U59G G63C: the yeast fitness was no more than 0.5.
Turning to C4G C49U G52A C60G, the yeast fitness was no more than 0.5.
For C4G U32G A69C, the yeast fitness was no more than 0.5.
As for C4G G17C A37U G58A C61A, the yeast fitness is no more than 0.5.
For the variant C4G G9A G39A A65U A69U, the yeast fitness is no more than 0.5.
Consider C4G U16G A20C A21G C30U, for which the yeast fitness is no more than 0.5.
Under C4G G9A G10C C29A U53C C62U stands no more than 0.5.
Under C4G U28C C55U stands no more than 0.5; under C4G G52C A57C G63C, no more than 0.5.

The values above are taken from the RNAGym collection of RNA variant scans (doi:10.1126/science.aae0568).
